These results are taken from ChEMBL document CHEMBL1150387, “Development and experimental validation of a docking strategy for the generation of kinase-targeted libraries” (J Med Chem, 2008).

SMILES strings stand for the structures.

For assay [1], the target named is Tyrosine-protein kinase ABL1 (Homo sapiens) (UniProt P00519). The experiment in a line: Inhibition of Abl at 10 uM by HTRF assay relative to control. A digest of the protocol: (§1)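 HTRF kinase assay, one panel of kinases. Inhibitor stock 50 µM in 100% DMSO; tested at 10 µM. ATP and substrate at final levels near Km. Final buffer: 50 mM Hepes/NaOH pH 7.4, 40 µM Na3VO4, 0.005% Tween-20, 1 mM DTT, MnCl2 or MgCl2 at kinase-dependent levels. Started by adding ATP/substrate. Reaction run at room temperature, time varied by kinase. Detection mix in 50 mM Hepes pH 7.4, 0.1% BSA, 150 mM KF, incubated ≥1 h at room temperature. Activity expressed as % of uninhibited control; n=2.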
In general terms: TR-FRET usually uses a lanthanide donor and a delayed reading to cut background.

In assay [2] the target is Focal adhesion kinase 1 (Homo sapiens) (UniProt Q05397). The experiment in a line: Inhibition of FAK at 10 uM by HTRF assay relative to control. A digest of the protocol: as §1
Chain of Focal adhesion kinase 1 (Homo sapiens) (Q05397 2-1052 limits assumed): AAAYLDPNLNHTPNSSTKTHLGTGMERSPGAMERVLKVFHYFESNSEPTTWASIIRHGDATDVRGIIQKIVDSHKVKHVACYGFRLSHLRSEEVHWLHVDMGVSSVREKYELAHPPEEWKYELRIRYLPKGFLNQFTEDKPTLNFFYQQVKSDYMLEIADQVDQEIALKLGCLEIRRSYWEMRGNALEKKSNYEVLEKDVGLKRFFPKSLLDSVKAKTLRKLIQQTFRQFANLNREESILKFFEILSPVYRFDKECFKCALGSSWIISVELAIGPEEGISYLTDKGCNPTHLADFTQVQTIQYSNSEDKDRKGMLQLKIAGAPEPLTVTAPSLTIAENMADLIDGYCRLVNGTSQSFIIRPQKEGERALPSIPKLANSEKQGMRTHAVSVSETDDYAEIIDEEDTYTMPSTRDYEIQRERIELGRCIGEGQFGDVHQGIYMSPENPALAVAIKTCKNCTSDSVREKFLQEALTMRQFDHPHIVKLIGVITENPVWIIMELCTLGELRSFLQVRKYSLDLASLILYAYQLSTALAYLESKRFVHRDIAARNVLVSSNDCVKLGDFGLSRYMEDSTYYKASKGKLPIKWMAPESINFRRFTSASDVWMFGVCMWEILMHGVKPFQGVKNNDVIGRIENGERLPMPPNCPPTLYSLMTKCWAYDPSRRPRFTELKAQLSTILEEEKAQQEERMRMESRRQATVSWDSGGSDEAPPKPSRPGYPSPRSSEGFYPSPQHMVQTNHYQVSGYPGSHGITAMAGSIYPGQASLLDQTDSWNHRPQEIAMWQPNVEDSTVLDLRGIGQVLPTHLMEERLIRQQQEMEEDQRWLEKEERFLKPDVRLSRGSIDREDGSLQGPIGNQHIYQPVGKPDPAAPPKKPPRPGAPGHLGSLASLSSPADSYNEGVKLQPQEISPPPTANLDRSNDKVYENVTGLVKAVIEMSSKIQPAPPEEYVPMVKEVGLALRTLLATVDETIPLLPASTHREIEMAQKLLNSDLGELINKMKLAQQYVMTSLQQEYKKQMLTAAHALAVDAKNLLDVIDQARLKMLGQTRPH
In assay [3] the target is Receptor-type tyrosine-protein kinase FLT3 (Homo sapiens) (UniProt P36888). The experiment in a line: Inhibition of FLT3 at 10 uM by HTRF assay relative to control. In a few lines:
as §1

For assay [4], the target named is T1, Ephrin type-B receptor 4 (Homo sapiens) (UniProt P54760).
T1 sequence (whole entry): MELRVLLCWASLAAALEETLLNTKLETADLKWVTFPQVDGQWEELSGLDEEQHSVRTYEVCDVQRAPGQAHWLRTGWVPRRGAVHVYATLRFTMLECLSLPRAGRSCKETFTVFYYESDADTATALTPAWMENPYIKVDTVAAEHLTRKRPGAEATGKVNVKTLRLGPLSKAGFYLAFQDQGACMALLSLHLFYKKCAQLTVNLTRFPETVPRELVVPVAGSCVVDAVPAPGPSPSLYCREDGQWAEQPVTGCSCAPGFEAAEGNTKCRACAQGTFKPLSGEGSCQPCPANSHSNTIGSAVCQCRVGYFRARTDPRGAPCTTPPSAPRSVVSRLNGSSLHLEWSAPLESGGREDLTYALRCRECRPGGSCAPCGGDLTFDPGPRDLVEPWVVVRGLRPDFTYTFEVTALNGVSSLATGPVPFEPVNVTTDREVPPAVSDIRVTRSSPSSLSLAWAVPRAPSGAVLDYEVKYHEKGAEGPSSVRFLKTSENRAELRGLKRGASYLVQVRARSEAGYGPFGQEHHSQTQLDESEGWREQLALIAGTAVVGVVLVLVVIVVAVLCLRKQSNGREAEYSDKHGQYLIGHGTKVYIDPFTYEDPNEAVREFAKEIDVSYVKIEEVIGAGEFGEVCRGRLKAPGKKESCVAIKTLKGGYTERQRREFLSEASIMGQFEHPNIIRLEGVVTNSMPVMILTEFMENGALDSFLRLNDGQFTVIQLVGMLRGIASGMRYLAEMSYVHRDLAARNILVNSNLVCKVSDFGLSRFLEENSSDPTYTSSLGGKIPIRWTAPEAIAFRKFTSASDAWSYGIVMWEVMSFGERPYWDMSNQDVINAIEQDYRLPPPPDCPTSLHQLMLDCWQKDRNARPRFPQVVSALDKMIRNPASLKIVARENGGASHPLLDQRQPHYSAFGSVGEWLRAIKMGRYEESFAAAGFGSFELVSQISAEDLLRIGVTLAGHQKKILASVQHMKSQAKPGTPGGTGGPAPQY
The experiment in a line: Inhibition of EphB4 at 10 uM by HTRF assay relative to control. A digest of the protocol:
as §1

Assay [5] addresses Mitogen-activated protein kinase 1 (Homo sapiens) (UniProt P28482). The experiment in a line: Inhibition of ERK2 at 10 uM by HTRF assay relative to control. A digest of the protocol:
as §1

The nature of assay [6]: Inhibition of PKA at 10 uM by HTRF assay relative to control. In a few lines: as §1
The target of assay [7] is Vascular endothelial growth factor receptor 2 (Homo sapiens) (UniProt P35968). The experiment in a line: Inhibition of KDR at 10 uM by HTRF assay relative to control. A digest of the protocol:
as §1

Assay [8] has as its target RAC-alpha serine/threonine-protein kinase (Homo sapiens) (UniProt P31749). Put plainly: Inhibition of AKT1/PKBalpha at 10 uM by HTRF assay relative to control. In a few lines:
as §1

Assay [9] concerns the target T2, Tyrosine-protein kinase ZAP-70 (Homo sapiens) (UniProt P43403).
T2 sequence (whole entry): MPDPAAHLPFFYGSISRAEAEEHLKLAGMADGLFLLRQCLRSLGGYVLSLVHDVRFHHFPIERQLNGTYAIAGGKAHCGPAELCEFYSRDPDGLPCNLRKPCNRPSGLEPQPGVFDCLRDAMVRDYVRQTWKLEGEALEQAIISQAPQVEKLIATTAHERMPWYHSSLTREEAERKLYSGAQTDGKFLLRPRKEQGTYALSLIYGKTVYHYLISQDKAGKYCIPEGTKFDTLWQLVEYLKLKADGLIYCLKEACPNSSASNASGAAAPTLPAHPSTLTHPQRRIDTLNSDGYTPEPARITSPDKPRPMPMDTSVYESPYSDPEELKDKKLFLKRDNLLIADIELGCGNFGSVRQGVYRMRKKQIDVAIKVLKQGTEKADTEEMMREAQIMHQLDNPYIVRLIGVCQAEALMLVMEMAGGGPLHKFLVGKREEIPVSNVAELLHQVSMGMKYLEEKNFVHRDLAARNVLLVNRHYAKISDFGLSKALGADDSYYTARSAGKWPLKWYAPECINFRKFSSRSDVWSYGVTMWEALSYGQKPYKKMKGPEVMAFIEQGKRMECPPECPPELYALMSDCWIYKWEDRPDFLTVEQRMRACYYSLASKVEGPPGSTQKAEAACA
The experiment in a line: Inhibition of ZAP70 at 10 uM by HTRF assay relative to control. In a few lines: as §1

For assay [10], the target named is Tyrosine-protein kinase Lyn (Homo sapiens) (UniProt P07948). The experiment in a line: Inhibition of Lyn at 10 uM by HTRF assay relative to control. In a few lines: as §1
Chain of Tyrosine-protein kinase Lyn (Homo sapiens) (P07948 2-512 limits assumed): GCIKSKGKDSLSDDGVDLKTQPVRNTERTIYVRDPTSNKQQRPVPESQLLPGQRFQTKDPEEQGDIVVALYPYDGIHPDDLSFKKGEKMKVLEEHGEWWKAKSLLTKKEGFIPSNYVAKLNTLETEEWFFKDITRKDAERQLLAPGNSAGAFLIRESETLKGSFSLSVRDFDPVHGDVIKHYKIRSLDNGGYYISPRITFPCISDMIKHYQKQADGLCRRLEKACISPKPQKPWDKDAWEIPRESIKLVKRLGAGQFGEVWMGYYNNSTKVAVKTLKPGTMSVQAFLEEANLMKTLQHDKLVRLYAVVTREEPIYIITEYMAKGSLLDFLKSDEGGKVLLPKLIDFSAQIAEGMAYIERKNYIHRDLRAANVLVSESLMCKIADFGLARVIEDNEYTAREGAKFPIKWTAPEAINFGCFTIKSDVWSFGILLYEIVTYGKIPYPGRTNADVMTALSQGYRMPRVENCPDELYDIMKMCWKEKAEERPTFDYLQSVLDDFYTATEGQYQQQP

Chain of Receptor-type tyrosine-protein kinase FLT3 (Homo sapiens) (P36888 whole entry): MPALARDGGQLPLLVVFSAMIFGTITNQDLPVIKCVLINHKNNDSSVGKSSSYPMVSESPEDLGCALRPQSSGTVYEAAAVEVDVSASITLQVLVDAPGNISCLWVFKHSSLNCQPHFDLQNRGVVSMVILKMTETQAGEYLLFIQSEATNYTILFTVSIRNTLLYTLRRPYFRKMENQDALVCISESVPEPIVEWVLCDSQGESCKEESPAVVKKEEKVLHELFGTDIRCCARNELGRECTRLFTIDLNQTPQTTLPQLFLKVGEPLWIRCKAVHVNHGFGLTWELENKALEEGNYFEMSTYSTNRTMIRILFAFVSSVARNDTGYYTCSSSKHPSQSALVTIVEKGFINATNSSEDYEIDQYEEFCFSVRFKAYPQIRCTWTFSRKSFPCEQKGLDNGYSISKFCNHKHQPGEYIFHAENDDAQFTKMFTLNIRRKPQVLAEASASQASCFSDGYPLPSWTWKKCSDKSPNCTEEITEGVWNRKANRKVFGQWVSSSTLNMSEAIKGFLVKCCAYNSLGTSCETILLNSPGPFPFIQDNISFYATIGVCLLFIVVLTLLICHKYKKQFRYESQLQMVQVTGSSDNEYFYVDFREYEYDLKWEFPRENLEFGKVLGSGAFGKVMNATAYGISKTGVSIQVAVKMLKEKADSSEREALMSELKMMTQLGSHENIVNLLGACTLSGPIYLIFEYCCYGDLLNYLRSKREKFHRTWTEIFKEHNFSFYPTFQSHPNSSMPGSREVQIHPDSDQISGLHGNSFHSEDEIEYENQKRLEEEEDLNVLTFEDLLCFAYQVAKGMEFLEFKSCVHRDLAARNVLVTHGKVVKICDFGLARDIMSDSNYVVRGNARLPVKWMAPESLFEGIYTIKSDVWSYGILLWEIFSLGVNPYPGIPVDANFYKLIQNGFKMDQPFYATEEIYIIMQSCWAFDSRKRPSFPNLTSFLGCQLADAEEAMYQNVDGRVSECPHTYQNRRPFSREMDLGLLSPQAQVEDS
Chain of Mitogen-activated protein kinase 1 (Homo sapiens) (P28482 whole entry): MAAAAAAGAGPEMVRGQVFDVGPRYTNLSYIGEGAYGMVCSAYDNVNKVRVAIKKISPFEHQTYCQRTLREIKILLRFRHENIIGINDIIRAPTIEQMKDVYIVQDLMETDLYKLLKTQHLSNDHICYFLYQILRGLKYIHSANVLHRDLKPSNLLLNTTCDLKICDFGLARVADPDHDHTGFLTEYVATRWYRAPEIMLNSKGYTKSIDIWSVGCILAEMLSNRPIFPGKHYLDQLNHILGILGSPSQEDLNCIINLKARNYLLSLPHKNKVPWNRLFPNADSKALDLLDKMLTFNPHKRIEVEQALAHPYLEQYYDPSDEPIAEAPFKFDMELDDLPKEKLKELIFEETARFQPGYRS
Chain of Vascular endothelial growth factor receptor 2 (Homo sapiens) (P35968 whole entry): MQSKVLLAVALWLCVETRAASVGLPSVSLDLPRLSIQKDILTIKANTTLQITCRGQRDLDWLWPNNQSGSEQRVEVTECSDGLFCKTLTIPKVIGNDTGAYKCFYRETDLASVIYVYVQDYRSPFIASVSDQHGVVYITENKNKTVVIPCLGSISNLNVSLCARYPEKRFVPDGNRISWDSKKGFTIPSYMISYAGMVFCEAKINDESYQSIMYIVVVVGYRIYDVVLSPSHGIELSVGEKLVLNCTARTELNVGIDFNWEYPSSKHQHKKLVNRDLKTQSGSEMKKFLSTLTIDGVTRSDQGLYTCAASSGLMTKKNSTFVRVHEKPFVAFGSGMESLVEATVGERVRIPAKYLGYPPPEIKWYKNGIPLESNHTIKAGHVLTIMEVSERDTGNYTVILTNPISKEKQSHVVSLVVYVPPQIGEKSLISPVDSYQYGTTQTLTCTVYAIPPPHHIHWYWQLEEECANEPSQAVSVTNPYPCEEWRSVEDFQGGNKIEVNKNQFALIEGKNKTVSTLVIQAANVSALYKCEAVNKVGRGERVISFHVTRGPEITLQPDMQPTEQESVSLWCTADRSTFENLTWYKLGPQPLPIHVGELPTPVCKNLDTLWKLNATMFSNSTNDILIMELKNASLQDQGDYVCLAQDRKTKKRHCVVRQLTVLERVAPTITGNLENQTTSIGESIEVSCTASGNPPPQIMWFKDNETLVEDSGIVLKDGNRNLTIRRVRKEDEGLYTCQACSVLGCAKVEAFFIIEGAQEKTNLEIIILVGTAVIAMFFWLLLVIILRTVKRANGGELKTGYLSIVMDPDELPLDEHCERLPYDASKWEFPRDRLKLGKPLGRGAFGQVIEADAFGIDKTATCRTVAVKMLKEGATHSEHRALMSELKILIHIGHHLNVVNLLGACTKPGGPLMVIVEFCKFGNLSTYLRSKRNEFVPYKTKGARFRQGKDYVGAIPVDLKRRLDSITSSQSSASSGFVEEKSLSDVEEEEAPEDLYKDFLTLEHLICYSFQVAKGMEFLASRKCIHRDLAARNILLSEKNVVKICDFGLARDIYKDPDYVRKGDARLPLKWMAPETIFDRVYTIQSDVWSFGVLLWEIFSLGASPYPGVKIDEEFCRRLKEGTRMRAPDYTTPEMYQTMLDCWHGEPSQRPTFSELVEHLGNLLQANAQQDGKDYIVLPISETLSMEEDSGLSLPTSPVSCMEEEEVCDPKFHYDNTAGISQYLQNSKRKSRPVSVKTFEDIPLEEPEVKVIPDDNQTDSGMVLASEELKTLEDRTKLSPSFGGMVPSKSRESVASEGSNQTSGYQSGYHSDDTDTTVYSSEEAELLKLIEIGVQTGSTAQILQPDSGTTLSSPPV
Chain of RAC-alpha serine/threonine-protein kinase (Homo sapiens) (P31749 whole entry): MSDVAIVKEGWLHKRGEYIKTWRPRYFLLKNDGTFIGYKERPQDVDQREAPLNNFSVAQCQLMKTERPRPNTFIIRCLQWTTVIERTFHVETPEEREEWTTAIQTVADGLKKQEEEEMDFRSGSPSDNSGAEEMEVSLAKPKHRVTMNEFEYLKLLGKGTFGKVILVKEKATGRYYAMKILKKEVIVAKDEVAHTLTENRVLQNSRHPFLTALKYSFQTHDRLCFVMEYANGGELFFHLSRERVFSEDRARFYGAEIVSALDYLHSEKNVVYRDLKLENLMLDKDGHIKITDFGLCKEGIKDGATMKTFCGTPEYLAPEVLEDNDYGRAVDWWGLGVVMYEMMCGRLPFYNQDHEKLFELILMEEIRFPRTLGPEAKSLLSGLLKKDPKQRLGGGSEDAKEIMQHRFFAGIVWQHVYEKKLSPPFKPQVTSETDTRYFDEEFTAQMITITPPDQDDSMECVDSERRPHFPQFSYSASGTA

Take `Nc1nc(Nc2ccc3ncsc3c2)cc(N2CCC[C@H]2C(=O)NCCc2cccc(I)c2)n1`: the inhibition (as a rule, the change of the read-out against control, counted positive when it falls) in assay [1] was determined as 7%; in assay [2] it was 4%; in assay [3] it was 11%; in [4] it was 0%; in assay [5], 0%; in [6] it was 1%. The inhibition in assay [7] was found to be 17%; in assay [8] it was 0%; in [9], 2%; in assay [10] it was 13%.
`Cc1cccc(N(C)c2cc(Nc3cccc(C(=O)NCc4ccncc4)c3)ncn2)c1`: the inhibition amounted to 53% in assay [1]; 20% in assay [2]; 13% in assay [3]; 0% in assay [4]; 6% in [5]; 0% in [6]. In addition, the inhibition is 19% in assay [7], 0% in assay [8], 6% in [9] and 19% in [10].
Consider `Nc1nc(Nc2ccc3ncsc3c2)cc(N2CCC[C@H]2C(=O)N[C@@H](CO)c2ccccc2)n1`, for which the inhibition in assay [1] is 0%; in [2] it was 7%; in assay [3] it was 0%; in assay [4] it was 0%; in assay [5], 0%; in assay [6] it was 1%. Besides, the inhibition in assay [7] was 10%; in assay [8], 0%; in assay [9], 6%; in assay [10], 0%.
Consider `O=C(NC1Cc2ccccc2C1)c1cccc(Nc2ccnc(N3CCN(c4ccccc4)CC3)n2)c1`, for which the inhibition in [1] is 11%; in [2], 0%; in [3], 0%; in assay [4] it was 0%; in [5] it was 0%; in assay [6] it was 0%. In addition, the inhibition in assay [7] is 6%; in assay [8] it was 2%; in assay [9], 6%; in assay [10] it was 4%.
As to `Nc1nc(Nc2ccc(C(=O)NCCc3ccncc3)cc2)cc(N2CCOCC2)n1`, the inhibition in assay [1] was 6%; in assay [2], 3%; in assay [3] it was 0%; in assay [4], 0%; in assay [5], 0%; in [6] it was 3%. The inhibition in [7] was 13%; in [8], 2%; in [9], 6%; in [10] it was 1%.
For `Cc1cccc(N(C)c2cc(Nc3cccc(C(=O)N(C)CCc4ccccn4)c3)ncn2)c1`, the inhibition in assay [1] turned out to be 49%; in assay [2], 6%; in assay [3], 0%; in [4], 0%; in assay [5], 6%; in assay [6], 0%. Besides, the inhibition in assay [7] is 31%; in [8] it was 2%; in assay [9], 4%; in assay [10], 14%.
As for `Cc1cccc(N(C)c2cc(N3CCN(CC(=O)Nc4nc(-c5ccccc5)cs4)CC3)ncn2)c1`, the inhibition in [1] was 6%; in assay [2] it was 5%; in [3], 0%; in [4], 0%; in [5], 0%; in [6] it was 0%. Besides, the inhibition in assay [7] is 9%; in assay [8] it was 0%; in assay [9], 2%; in [10], 2%.
As for `CC(=O)N1CCN(C(=O)c2cccc(Nc3cc(N(C)c4cccc(C)c4)ncn3)c2)CC1`, the inhibition in assay [1] was found to be 47%; in assay [2], 17%; in assay [3], 29%; in assay [4] it was 0%; in assay [5], 0%; in [6], 0%. Moreover, the inhibition in [7] stood at 41%; in assay [8], 0%; in assay [9] it was 9%; in assay [10], 29%.
Regarding `Cc1cccc(Oc2ccnc(N3CCN(CC(=O)Nc4cccc5c4CCCC5)CC3)n2)c1`, the inhibition in [1] was found to be 1%; in assay [2], 0%; in assay [3], 0%; in assay [4], 0%; in assay [5] it was 6%; in [6] it was 5%. Moreover, the inhibition in assay [7] was found to be 0%; in assay [8], 1%; in assay [9], 1%; in assay [10], 1%.
